Experimental data taken from ChEMBL document CHEMBL5107959, “Structure-activity relationships of valine, tert-leucine, and phenylalanine amino acid-derived synthetic cannabinoid receptor agonists related to ADB-BUTINACA, APP-BUTINACA, and ADB-P7AICA” (RSC Med Chem, 2022).

Columns and labels:
Cannabinoid receptor 1 [1] = biological target: T1, Cannabinoid receptor 1 (Homo sapiens, UniProt P21554); assay: Agonist activity at human CB1 receptor expressed in mouse AtT20 cells assessed as maximal agonist effect by measuring fluorescence at 10 uM incubated for 60 mins by FLIPR membrane potential assay relative to CP55940; assay type: functional, cell-based
T1 sequence (P21554 whole entry): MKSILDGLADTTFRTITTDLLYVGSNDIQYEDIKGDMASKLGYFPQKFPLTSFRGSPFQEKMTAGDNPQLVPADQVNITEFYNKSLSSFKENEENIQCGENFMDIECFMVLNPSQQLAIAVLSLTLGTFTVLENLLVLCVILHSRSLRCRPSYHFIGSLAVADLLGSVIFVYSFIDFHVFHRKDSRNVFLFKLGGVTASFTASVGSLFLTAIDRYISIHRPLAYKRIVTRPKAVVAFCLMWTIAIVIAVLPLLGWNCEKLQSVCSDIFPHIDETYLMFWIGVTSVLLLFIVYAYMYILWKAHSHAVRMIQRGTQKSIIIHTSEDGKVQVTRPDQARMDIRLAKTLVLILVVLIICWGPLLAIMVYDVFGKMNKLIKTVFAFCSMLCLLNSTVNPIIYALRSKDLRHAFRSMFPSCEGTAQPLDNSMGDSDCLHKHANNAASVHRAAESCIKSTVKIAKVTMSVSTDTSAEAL
Summary of the method: (§1)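 AtT20 FlpIn cells stably expressing human CB1 or CB2, plated overnight in L-15 with 1% FBS. Loaded 60 min at 37 °C with FLIPR blue membrane potential dye, pH 7.4 buffer. Fluorescence (ex 530/em 565 nm) read every 2 s; 2 min baseline, then drug added. Change in fluorescence versus baseline minus vehicle (DMSO 0.1%/BSA 0.01% final), normalised to 1 μM CP55,940. Response taken at 10 μM where <50% change.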

Cannabinoid receptor 2 [2] = biological target: T2, Cannabinoid receptor 2 (Homo sapiens, UniProt P34972); assay: Agonist activity at CB2 receptor (unknown origin) expressed in human HEK293T cells co-expressing beta-arrestin2 assessed as beta-arrestin2 recruitment using furimazine as substrate by Nano-Glo live cell reagent assay; assay type: functional, cell-based
T2 sequence (P34972 whole entry): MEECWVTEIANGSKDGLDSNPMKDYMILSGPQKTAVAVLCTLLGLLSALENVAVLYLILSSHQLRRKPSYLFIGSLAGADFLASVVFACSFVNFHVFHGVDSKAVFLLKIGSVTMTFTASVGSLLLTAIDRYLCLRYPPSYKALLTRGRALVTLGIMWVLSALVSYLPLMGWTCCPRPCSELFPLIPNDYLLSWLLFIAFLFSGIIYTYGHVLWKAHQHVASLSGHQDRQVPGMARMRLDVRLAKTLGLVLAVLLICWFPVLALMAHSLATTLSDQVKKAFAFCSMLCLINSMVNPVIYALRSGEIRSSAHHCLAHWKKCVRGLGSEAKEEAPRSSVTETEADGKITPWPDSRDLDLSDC
Summary of the method: (§2)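 βarr2 recruitment by NanoBiT split-luciferase complementation in HEK293T stably expressing CB1-βarr2 or CB2-βarr2. Nano-Glo Live Cell reagent (furimazine) equilibrated 10 min before compound, then luminescence monitored continuously 2 h. Stocks in methanol, diluted in MeOH/Opti-MEM. EC50 from four-parameter logistic fit. Duplicates in ≥3 independent experiments.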

Cannabinoid receptor 1 [3] = biological target: T1, Cannabinoid receptor 1; assay: Displacement of [3H]-CP55940 from human CB1 receptor expressed in human HEK293-EBNA cells incubated for 60 mins by radioligand competitive binding assay based liquid scintillation counter; assay type: cell-based
Cannabinoid receptor 2 [4] = biological target: T2, Cannabinoid receptor 2; assay: Agonist activity at human CB2 receptor expressed in mouse AtT20 cells assessed as maximal agonist effect by measuring fluorescence at 10 uM incubated for 60 mins by FLIPR membrane potential assay relative to CP55940; assay type: functional, cell-based; settings: filed as agonist; summary of the method: as §1
Cannabinoid receptor 2 [5] = biological target: T2, Cannabinoid receptor 2; assay: Agonist activity at human CB2 receptor expressed in mouse AtT20 cells incubated for 60 mins by FLIPR membrane potential assay; assay type: functional, cell-based
Cannabinoid receptor 2 [6] = biological target: T2, Cannabinoid receptor 2; assay: Displacement of [3H]-CP55940 from N-terminal 3HA-tagged human CB2 receptor expressed in human HEK293-EBNA cells incubated for 60 mins by radioligand competitive binding assay based liquid scintillation counter; assay type: cell-based
Cannabinoid receptor 2 [7] = biological target: T2, Cannabinoid receptor 2; assay: Agonist activity at CB2 receptor (unknown origin) expressed in human HEK293T cells co-expressing beta-arrestin2 assessed as beta-arrestin2 recruitment by measuring maximal luminescence using furimazine as substrate at 100 uM by Nano-Glo live cell reagent assay relative to CP55940; assay type: functional, cell-based; settings: filed as agonist
Summary of the method: (§3)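 βarr2 recruitment by NanoBiT split-luciferase complementation in HEK293T stably expressing CB1-βarr2 or CB2-βarr2. Cells seeded on poly-D-lysine overnight, washed into Opti-MEM. Nano-Glo Live Cell reagent (furimazine) equilibrated 10 min, then compound added and luminescence followed 2 h. […] Value read at highest tested concentration, 100 μM. Duplicates, ≥3 independent experiments.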

Cannabinoid receptor 1 [8] = biological target: T1, Cannabinoid receptor 1; assay: Agonist activity at CB1 receptor (unknown origin) expressed in human HEK293T cells co-expressing beta-arrestin2 assessed as beta-arrestin2 recruitment using furimazine as substrate by Nano-Glo live cell reagent assay; assay type: functional, cell-based; summary of the method: as §2
Cannabinoid receptor 1 [9] = biological target: T1, Cannabinoid receptor 1; assay: Agonist activity at human CB1 receptor expressed in mouse AtT20 cells incubated for 60 mins by FLIPR membrane potential assay; assay type: functional, cell-based
Cannabinoid receptor 1 [10] = biological target: T1, Cannabinoid receptor 1; assay: Agonist activity at CB1 receptor (unknown origin) expressed in human HEK293T cells co-expressing beta-arrestin2 assessed as beta-arrestin2 recruitment by measuring maximal luminescence using furimazine as substrate at 100 uM by Nano-Glo live cell reagent assay relative to CP55940; assay type: functional, cell-based; summary of the method: as §3
Cannabinoid receptor 1 [11] = biological target: T1, Cannabinoid receptor 1; assay: Agonist activity at human CB1 receptor expressed in mouse AtT20 cells at 10 uM incubated for 60 mins by FLIPR membrane potential assay; assay type: functional, cell-based; summary of the method: as §1
[12] = Toxicity in C57BL/6J mouse assessed as reduction in body temperature upto 10 mg/kg,ip measured after 2.5 hrs by radio-biotelemetry analysis; assay type: organism-based; settings: in vivo
Summary of the method: (§4)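 Male C57BL/6J mice (four per cohort) fitted with intraperitoneal biotelemetry transmitters, 10 days' recovery. Compound in EtOH/polysorbate 80/saline (5:5:90) given i.p. at 10 μL/g after baseline vehicle injection; escalating doses 0.03 to 10 mg/kg, one every three days.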

[13] = Toxicity in C57BL/6J mouse assessed as reduction in body temperature at 0.1 mg/kg,ip measured after 2.5 hrs by radio-biotelemetry analysis; assay type: organism-based; settings: in vivo; summary of the method: as §4
[14] = Toxicity in C57BL/6J mouse assessed as reduction in body temperature at 10 mg/kg,ip measured after 2.5 hrs by radio-biotelemetry analysis; assay type: organism-based; settings: in vivo; summary of the method: as §4

## CCCCn1cc(C(=O)N[C@H](C(N)=O)C(C)C)c2ccccc21
Cannabinoid receptor 1 [1]; filed as agonist
  Emax: 107%
Cannabinoid receptor 2 [2]
  EC50: 283 nM
Cannabinoid receptor 1 [3]
  Ki: 12.2 nM
Cannabinoid receptor 2 [4]
  Emax: 106%
Cannabinoid receptor 2 [5]
  EC50: 28 nM
Cannabinoid receptor 2 [6]
  Ki: 77.6 nM
Cannabinoid receptor 2 [7]
  Emax: 94%
Cannabinoid receptor 1 [8]; read-out: EC50
  EC50: 3300 nM
Cannabinoid receptor 1 [9]
  EC50: 53 nM
Cannabinoid receptor 1 [10]; filed as agonist
  Emax: 390%

## CCCCCn1cc(C(=O)N[C@H](C(N)=O)C(C)C)c2cccnc21
Cannabinoid receptor 1 [1]; filed as agonist
  Emax: 112%
Cannabinoid receptor 2 [2]
  EC50: 694 nM
Cannabinoid receptor 1 [3]
  Ki: 49.5 nM
Cannabinoid receptor 2 [4]
  Emax: 93%
Cannabinoid receptor 2 [5]
  EC50: 47 nM
Cannabinoid receptor 2 [6]
  Ki: 251 nM
Cannabinoid receptor 2 [7]
  Emax: 70%
Cannabinoid receptor 1 [8]; read-out: EC50
  EC50: 4150 nM
Cannabinoid receptor 1 [9]
  EC50: 101 nM
Cannabinoid receptor 1 [10]; filed as agonist
  Emax: 278%

## CCCCn1cc(C(=O)N[C@H](C(N)=O)C(C)(C)C)c2cccnc21
Cannabinoid receptor 1 [1]; filed as agonist
  Emax: 117%
Cannabinoid receptor 2 [2]
  EC50: 120 nM
Cannabinoid receptor 1 [3]
  Ki: 15.5 nM
Cannabinoid receptor 2 [4]
  Emax: 103%
Cannabinoid receptor 2 [5]
  EC50: 21 nM
Cannabinoid receptor 2 [6]
  Ki: 40.7 nM
Cannabinoid receptor 2 [7]
  Emax: 85%
Cannabinoid receptor 1 [8]; read-out: EC50
  EC50: 2890 nM
Cannabinoid receptor 1 [9]
  EC50: 88 nM
Cannabinoid receptor 1 [10]; filed as agonist
  Emax: 406%

## CCCCCn1cc(C(=O)N[C@@H](Cc2ccccc2)C(N)=O)c2cccnc21
Cannabinoid receptor 1 [1]
  Emax: 30%
Cannabinoid receptor 2 [2]
  EC50: 766 nM
Cannabinoid receptor 1 [3]
  Ki: 437 nM
Cannabinoid receptor 2 [4]
  Emax: 78%
Cannabinoid receptor 2 [5]
  EC50: 381 nM
Cannabinoid receptor 1 [11]
  Activity: < 50%
Cannabinoid receptor 2 [6]
  Ki: 794 nM
Cannabinoid receptor 2 [7]
  Emax: 52%
Cannabinoid receptor 1 [8]; read-out: EC50
  EC50: > 100000 nM
Cannabinoid receptor 1 [10]
  Emax: 6%

## CCCCn1cc(C(=O)N[C@@H](Cc2ccccc2)C(N)=O)c2ccccc21
Cannabinoid receptor 1 [1]; filed as agonist
  Emax: 93%
Cannabinoid receptor 2 [2]
  EC50: 209 nM
Cannabinoid receptor 1 [3]
  Ki: 307 nM
Cannabinoid receptor 2 [4]
  Emax: 92%
Cannabinoid receptor 2 [5]
  EC50: 40 nM
Cannabinoid receptor 2 [6]
  Ki: 148 nM
Cannabinoid receptor 2 [7]
  Emax: 76%
Cannabinoid receptor 1 [8]; read-out: EC50
  EC50: 15500 nM
Cannabinoid receptor 1 [9]
  EC50: 5100 nM
Cannabinoid receptor 1 [10]; filed as agonist
  Emax: 50%

## CCCCn1nc(C(=O)N[C@@H](Cc2ccccc2)C(N)=O)c2ccccc21
[12]
  Activity: Toxic
Cannabinoid receptor 1 [1]; filed as agonist
  Emax: 95%
Cannabinoid receptor 2 [2]
  EC50: 17 nM
Cannabinoid receptor 1 [3]
  Ki: 25.1 nM
Cannabinoid receptor 2 [4]
  Emax: 99%
Cannabinoid receptor 2 [5]
  EC50: 6.8 nM
Cannabinoid receptor 2 [6]
  Ki: 39.8 nM
Cannabinoid receptor 2 [7]
  Emax: 71%
Cannabinoid receptor 1 [8]; read-out: EC50
  EC50: 1170 nM
Cannabinoid receptor 1 [9]
  EC50: 161 nM
Cannabinoid receptor 1 [10]; filed as agonist
  Emax: 216%

## CCCCn1nc(C(=O)N[C@H](C(N)=O)C(C)(C)C)c2ccccc21
Cannabinoid receptor 1 [1]; filed as agonist
  Emax: 113%
[13]
  Activity: Toxic
Cannabinoid receptor 2 [2]
  EC50: 1.79 nM
Cannabinoid receptor 1 [3]
  Ki: 0.299 nM
Cannabinoid receptor 2 [4]
  Emax: 101%
Cannabinoid receptor 2 [5]
  EC50: 4.1 nM
Cannabinoid receptor 2 [6]
  Ki: 0.912 nM
Cannabinoid receptor 2 [7]
  Emax: 83%
Cannabinoid receptor 1 [8]; read-out: EC50
  EC50: 19 nM
Cannabinoid receptor 1 [9]
  EC50: 0.67 nM
Cannabinoid receptor 1 [10]; filed as agonist
  Emax: 728%

## CCCCn1cc(C(=O)N[C@H](C(N)=O)C(C)(C)C)c2ccccc21
Cannabinoid receptor 1 [1]; filed as agonist
  Emax: 115%
Cannabinoid receptor 2 [2]
  EC50: 4.44 nM
Cannabinoid receptor 1 [3]
  Ki: 1.34 nM
Cannabinoid receptor 2 [4]
  Emax: 103%
Cannabinoid receptor 2 [5]
  EC50: 6 nM
Cannabinoid receptor 2 [6]
  Ki: 1.32 nM
Cannabinoid receptor 2 [7]
  Emax: 92%
Cannabinoid receptor 1 [8]; read-out: EC50
  EC50: 139 nM
Cannabinoid receptor 1 [9]
  EC50: 6 nM
Cannabinoid receptor 1 [10]; filed as agonist
  Emax: 756%

## CCCCCn1cc(C(=O)c2cccc3ccccc23)c2ccccc21
Cannabinoid receptor 1 [1]; filed as agonist
  Emax: 116%
Cannabinoid receptor 2 [2]
  EC50: 7.3 nM
Cannabinoid receptor 1 [3]
  Ki: 2.56 nM
Cannabinoid receptor 2 [4]
  Emax: 87%
Cannabinoid receptor 2 [5]
  EC50: 22 nM
Cannabinoid receptor 2 [6]
  Ki: 9.55 nM
Cannabinoid receptor 2 [7]
  Emax: 58%
Cannabinoid receptor 1 [8]; read-out: EC50
  EC50: 35.5 nM
Cannabinoid receptor 1 [9]
  EC50: 18 nM
Cannabinoid receptor 1 [10]; filed as agonist
  Emax: 310%

## CCCCCn1cc(C(=O)N[C@H](C(N)=O)C(C)(C)C)c2cccnc21
Cannabinoid receptor 2 [2]
  EC50: 22.2 nM
Cannabinoid receptor 1 [3]
  Ki: 3.94 nM
Cannabinoid receptor 2 [4]
  Emax: 108%
Cannabinoid receptor 2 [5]
  EC50: 7.1 nM
[14]
  Activity: Non-Toxic
Cannabinoid receptor 2 [6]
  Ki: 20.4 nM
Cannabinoid receptor 2 [7]
  Emax: 102%
Cannabinoid receptor 1 [8]; read-out: EC50
  EC50: 147 nM
Cannabinoid receptor 1 [9]
  EC50: 5.8 nM
Cannabinoid receptor 1 [10]; filed as agonist
  Emax: 544%

## CCCCn1nc(C(=O)N[C@H](C(N)=O)C(C)C)c2ccccc21
Cannabinoid receptor 1 [1]; filed as agonist
  Emax: 114%
Cannabinoid receptor 2 [2]
  EC50: 13.7 nM
Cannabinoid receptor 1 [3]
  Ki: 1.18 nM
Cannabinoid receptor 2 [4]
  Emax: 103%
Cannabinoid receptor 2 [5]
  EC50: 4.2 nM
Cannabinoid receptor 2 [6]
  Ki: 6.46 nM
Cannabinoid receptor 2 [7]
  Emax: 91%
Cannabinoid receptor 1 [8]; read-out: EC50
  EC50: 187 nM
Cannabinoid receptor 1 [9]
  EC50: 7.4 nM
Cannabinoid receptor 1 [10]; filed as agonist
  Emax: 622%

## CCCCn1cc(C(=O)N[C@@H](Cc2ccccc2)C(N)=O)c2cccnc21
Cannabinoid receptor 1 [1]
  Emax: 19%
Cannabinoid receptor 2 [2]
  EC50: 3630 nM
Cannabinoid receptor 1 [3]
  Ki: 538 nM
Cannabinoid receptor 2 [4]
  Emax: 79%
Cannabinoid receptor 2 [5]
  EC50: 319 nM
Cannabinoid receptor 1 [11]
  Activity: < 50%
Cannabinoid receptor 2 [6]
  Ki: 2190 nM
Cannabinoid receptor 2 [7]
  Emax: 53%
Cannabinoid receptor 1 [8]; read-out: EC50
  EC50: > 1050 nM
Cannabinoid receptor 1 [8]; read-out: pEC50 (converted)
  EC50: 1050 nM
Cannabinoid receptor 1 [10]
  Emax: < 5%

## CCCCn1cc(C(=O)N[C@H](C(N)=O)C(C)C)c2cccnc21
Cannabinoid receptor 1 [1]; filed as agonist
  Emax: 104%
Cannabinoid receptor 2 [2]
  EC50: 4620 nM
Cannabinoid receptor 1 [3]
  Ki: 501 nM
Cannabinoid receptor 2 [4]
  Emax: 100%
Cannabinoid receptor 2 [5]
  EC50: 202 nM
Cannabinoid receptor 2 [6]
  Ki: 891 nM
Cannabinoid receptor 2 [7]
  Emax: 88%
Cannabinoid receptor 1 [8]; read-out: EC50
  EC50: > 60800 nM
Cannabinoid receptor 1 [9]
  EC50: 1490 nM
Cannabinoid receptor 1 [10]; filed as agonist
  Emax: 44%
